# Assay results taken from ChEMBL document CHEMBL3407438, “Discovery of potent, orally bioavailable, small-molecule inhibitors of WNT signaling from a cell-based pathway screen” (J Med Chem, 2015).
# Key:
# [1] = tested on: Liver microsome; test: Intrinsic clearance in rat liver microsome at 1 uM preincubated for 5 mins by LC-MS analysis; type: ADME; details: microsomes
# [2] = Drug metabolism in human liver microsome at 10 uM after 30 mins by LC-MS analysis; type: ADME; details: liver microsomes, read-out: Drug metabolism
# [3] = Drug metabolism in mouse liver microsome at 10 uM after 30 mins by LC-MS analysis; type: ADME; details: liver microsomes, read-out: Drug metabolism
# [4] = cells; type: cell-based; details: Homo sapiens, 7dF3
# [5] = Aqueous solubility of the compound; type: physicochemical; details: buffer
# [6] = Inhibition of WNT signaling in human T-Rex HEK293 Tet-O cells harboring constitutively active deltaN-LRP6 after 4 days by luciferase reporter assay; type: cell-based; details: HEK293, 96 h
# Outline: (§1)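 HEK293 T-Rex Tet-O cells stably carrying TCF-firefly luciferase-IRES-GFP reporter plus Tet-inducible cDNA (ΔN-LRP6, Dvl2, Axin-GID, ΔN-β-catenin or VP16-TCF4) introduced by FLP-FRT recombination; seeded from frozen at 40 000/well; day 3 compound added, eight concentrations 30 μM to 14 nM (final), with doxycycline hyclate; day 4 cells lysed, firefly luciferase luminescence read.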
# [7] = Inhibition of WNT signaling in human T-Rex HEK293 Tet-O cells harboring Dvl2 after 4 days by luciferase reporter assay; type: cell-based; details: HEK293, 96 h; outline: as §1
# [8] = Inhibition of WNT signaling in human T-Rex HEK293 Tet-O cells harboring dominant negative form of Axin GSK3beta-interacting domain after 4 days by luciferase reporter assay; type: cell-based; details: HEK293, 96 h; outline: as §1
# [9] = Inhibition of WNT signaling in human T-Rex HEK293 Tet-O cells harboring degradation resistant form of beta-catenin after 4 days by luciferase reporter assay; type: cell-based; details: HEK293, 96 h; outline: as §1
# [10] = Inhibition of WNT signaling in human T-Rex HEK293 Tet-O cells harboring constitutively active VP16-TCF in absence of beta-catenin after 4 days by luciferase reporter assay; type: cell-based; details: HEK293, 96 h; outline: as §1
# [11] = Apparent permeability in human Caco2 cells after 2 hrs by LC-MS/MS analysis; type: ADME, cell-based, Caco-2; details: Caco-2
"metabolised at 0.5 h, 10 µM [2] [%]","metabolised at 0.5 h, 10 µM [3] [%]",IC50 [4] [nM],Structure (SMILES),further results
39,38,309,NC(=O)C1CCN(c2c(Cl)cncc2-c2cccc(N3CCOCC3)c2)CC1,
19,21,42,NC(=O)C1CCN(c2c(Cl)cncc2-c2ccc(N3CCOCC3)cc2)CC1,
,,1200,Cn1cc(-c2cncc(-c3ccc(N4CCOCC4)cc3)c2N2CCC3(CCNC3=O)CC2)cn1,
,78,70,N#CC1CCN(c2c(Cl)cncc2-c2ccc(N3CCOCC3)cc2)CC1,
,,5700,O=C1NCCC12CCCN(c1c(Cl)cncc1-c1ccc(N3CCOCC3)cc1)C2 (racemic),
24,25,6,O=C1CC2(CCN(c3c(Cl)cncc3-c3ccc(N4CCOCC4)cc3)CC2)C(=O)N1,solubility [5]: 3 µg/mL
,,> 30000,O=C1NCCC12CCN(c1c(-c3ccccc3)cncc1-c1ccc(N3CCOCC3)cc1)CC2,
21,20,87,CC1(C(N)=O)CCN(c2c(Cl)cncc2-c2ccc(N3CCOCC3)cc2)CC1,
,,1000,O=C1NCCC12CCN(c1c(-c3ccc(N4CCOCC4)cc3)cncc1C1CC1)CC2,
,39,12,C=C(C)c1cncc(-c2ccc(N3CCOCC3)cc2)c1N1CCC2(CCNC2=O)CC1,
,,746,O=C1CC2(CCN(c3c(Cl)cncc3-c3ccc(N4CCOCC4)cc3)CC2)CN1,
38,17,78,CC(C)c1cncc(-c2ccc(N3CCOCC3)cc2)c1N1CCC2(CCNC2=O)CC1,
,42,55,O=C1NCCC12CCN(c1c(Cl)cncc1-c1ccc(N3CCOCC3)cc1)C2 (racemic),
5,26,113,Cc1cncc(-c2ccc(N3CCOCC3)cc2)c1N1CCC2(CCNC2=O)CC1,
,,715,CN1CCC2(CCN(c3c(Cl)cncc3-c3ccc(N4CCOCC4)cc3)CC2)C1=O,

# Second part, the compound before the results:
Structure (SMILES),"metabolised at 0.5 h, 10 µM [2] [%]","metabolised at 0.5 h, 10 µM [3] [%]",IC50 [4] [nM],further results
O=C1NCCC12CCN(c1c(Cl)cncc1-c1ccc(-c3cnoc3)cc1)CC2,,,,CLint [1]: 136 µL/min/mg
CNC(=O)C1CCN(c2c(Cl)cncc2Cl)CC1,13,57,12500,
"Cn1cc(-c2ccc(-c3cncc(Cl)c3N3CCC4(CCNC4=O)C3)cc2)cn1 (single isomer, unassigned; enantiomer 2)",,,,CLint [1]: 124 µL/min/mg
NC(=O)C1CCN(c2c(Cl)cncc2-c2ccccc2)CC1,6,56,88,
Cn1cc(-c2ccc(-c3cncc(Cl)c3N3CCC4(CCNC4=O)C3)cc2)cn1 (racemic),,,,CLint [1]: 213 µL/min/mg
NC(=O)C1CCN(c2c(Br)cncc2Br)CC1,13,35,360,
NC(=O)C1CCN(c2c(Cl)cncc2-c2cn[nH]c2)CC1,6,88,1700,
NC(=O)C1CCN(c2ccncc2Cl)CC1,8,,23000,
CS(=O)(=O)c1ccc(-c2cncc(Cl)c2N2CCC(C(N)=O)CC2)cc1,0,29,1670,
COCCNC(=O)C1CCN(c2c(Cl)cncc2Cl)CC1,,,> 30000,
NC(=O)C1CCN(c2ccncc2-c2ccccc2)CC1,4,23,3260,
CN(C)c1ccc(-c2cncc(Cl)c2N2CCC(C(N)=O)CC2)cc1,,,123,
CN1CCN(c2ccc(-c3cncc(Cl)c3N3CCC4(CCNC4=O)CC3)cc2)CC1,,,,CLint [1]: 10 µL/min/mg
O=C1NCCC12CCN(c1c(Cl)cncc1-c1ccc(N3CCCCC3)cc1)CC2,,,,CLint [1]: 225 µL/min/mg
NC(=O)C1CCN(c2c(Cl)cncc2-c2ccc(F)cc2)CC1,,52,87,
Clc1cncc(Cl)c1N1CCCCC1,,,> 30000,
NC(=O)C1CCN(c2c(Cl)cccc2Cl)CC1,,,27900,

Structure (SMILES),"metabolised at 0.5 h, 10 µM [2] [%]","metabolised at 0.5 h, 10 µM [3] [%]",IC50 [4] [nM],further results
CN(C)C(=O)C1CCN(c2c(Cl)cncc2Cl)CC1,22,99,26000,
Cn1ccc(-c2ccc(-c3cncc(Cl)c3N3CCC4(CCNC4=O)CC3)cc2)n1,,,,CLint [1]: 97 µL/min/mg
NC(=O)C1CCN(c2c(Cl)cncc2-c2cccnc2)CC1,6,37,1100,
O=C1NCCC12CCN(c1c(Cl)cncc1-c1ccc(C3CCOCC3)cc1)CC2,,,,CLint [1]: 111 µL/min/mg
COc1ccc(-c2cncc(Cl)c2N2CCC(C(N)=O)CC2)cc1,30,84,37,IC50 [6]: 20 nM; IC50 [7]: 20 nM; IC50 [8]: 24 nM; IC50 [9]: 70 nM; IC50 [10]: 230 nM
O=C1NCCC12CCN(c1c(Cl)cncc1-c1ccc3cnccc3c1)CC2,,,,Papp at 2 h [11]: 24 ×10⁻⁶ cm/s
NC(=O)C1CCN(c2ccncc2)CC1,,,> 30000,
O=C1NCCC12CCN(c1c(Cl)cncc1-c1ccc(-c3ccncc3)cc1)CC2,,,,CLint [1]: 99 µL/min/mg
O=C(C1CCN(c2c(Cl)cncc2Cl)CC1)N1CCOCC1,,,44600,
NC(=O)C1CCN(c2c(Cl)cncc2-c2cccs2)CC1,27,97,40,
O=C(Nc1ccccc1)C1CCN(c2c(Cl)cncc2Cl)CC1,,,> 30000,
Cn1cc(-c2cncc(Cl)c2N2CCC(C(N)=O)CC2)cn1,4,27,778,
NCC1CCN(c2c(Cl)cncc2Cl)CC1,,,10000,
NC(=O)C1CCN(c2c(Cl)cncc2-c2ccncc2)CC1,5,40,728,
Cn1ncc2cc(-c3cncc(Cl)c3N3CCC4(CCNC4=O)CC3)ccc21,,,,CLint [1]: 66 µL/min/mg
Cn1cc(-c2ccc(-c3cncc(Cl)c3N3CCC4(CCNC4=O)C3)cc2)cn1 (stereo in doubt; 79),,,,CLint [1]: 298 µL/min/mg
